From ChEMBL document CHEMBL4400530, “Synthesis and structure-activity relationship studies of water-soluble β-cyclodextrin-glycyrrhetinic acid conjugates as potential anti-influenza virus agents” (Eur J Med Chem, 2019)
≈ marks a conversion by molar mass, not a printed value. Calls of active or inactive are those of the source. The calls are words filed in the database; no cut-off is given here.

Experiments:
[1] = tested on: Human alphaherpesvirus 1; test: Antiviral activity against […] Herpes simplex virus 1 KOS infected in African green monkey Vero cells assessed as reduction in viral titer after 72 hrs by crystal violet staining based assay; assay type: functional, organism-based; details: Human alphaherpesvirus 1, strain KOS
[2] = tested on: Human alphaherpesvirus 1; test: Antiviral activity against […] Herpes simplex virus 1 B2006 infected in African green monkey Vero cells assessed as reduction in viral titer after 72 hrs by crystal violet staining based assay; assay type: functional, organism-based; details: Human alphaherpesvirus 1, B2006, Vero
[3] = tested on: MDCK; test: Cytotoxicity against MDCK cells assessed as effect on cell viability at 50 uM measured after 36 hrs by CellTiter-Glo assay; assay type: cell-based, Canis lupus familiaris; details: dog
How it was run: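 MDCK cells (1 × 10⁴ per well) left to adhere 24 h at 37 °C, 5% CO₂. Medium then replaced with fresh medium containing compound at 50 μM, in triplicate. Controls received medium with 1% DMSO. Plates incubated 36 h at 37 °C, 5% CO₂, then viability read by CellTiter-Glo luminescence.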

[4] = tested on: Influenza A virus; test: Antiviral activity against Influenza A virus (A/WSN/33(H1N1)) infected in MDCK cells assessed as reduction in virus-induced cytopathic effect at 50 uM after 40 hrs by CellTiter-Glo assay; assay type: functional, organism-based; details: A/WSN/1933(H1N1)
How it was run: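 MDCK cells seeded, grown overnight, then infected with A/WSN/33 (H1N1) at MOI 0.1 in DMEM with 1% FBS, 2 μg/mL TPCK-treated trypsin and test compound (final DMSO 1%). Compounds screened at a single 50 μM concentration. Incubation 40 h, then viability read by CellTiter-Glo luminescence. Oseltamivir positive control, DMSO negative control. Virus stock titres determined in MDCK cells by Reed and Muench.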

[5] = tested on: Human gammaherpesvirus 4; test: Antiviral activity against EBV infected in human Raji cells assessed as reduction in viral genome copy numbers by qRT-PCR analysis; assay type: functional, organism-based; details: human gammaherpesvirus 4, Raji
[6] = Lipophilicity, log P of the compound; assay type: physicochemical; details: octanol/water
How it was run: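 Calculated value (AlogP, Ghose and Crippen octanol–water partition coefficient at 25 °C), computed in silico rather than measured.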

[7] = Solubility of the compound in water; assay type: physicochemical; details: buffer

SMILES	Activity [3]	Activity [4]	further results
CC(O)CNC(=O)[C@@]1(C)CC[C@]2(C)CC[C@]3(C)C(=CC(=O)[C@@H]4[C@@]5(C)CC[C@H](O)C(C)(C)[C@@H]5CC[C@]43C)[C@@H]2C1 (some centres undefined)	–	–	EC50 [1]: 4.95 µM; EC50 [2]: 4.95 µM
CC1(C)[C@@H](OCc2cn(C[C@H]3O[C@@H]4O[C@H]5[C@H](O)[C@@H](O)[C@@H](O[C@H]6[C@H](O)[C@@H](O)[C@@H](O[C@H]7[C@H](O)[C@@H](O)[C@@H](O[C@H]8[C@H](O)[C@@H](O)[C@@H](O[C@H]9[C@H](O)[C@@H](O)[C@@H](O[C@H]%10[C@H](O)[C@@H](O)[C@@H](O[C@H]3[C@H](O)[C@H]4O)O[C@@H]%10CO)O[C@@H]9CO)O[C@@H]8CO)O[C@@H]7CO)O[C@@H]6CO)O[C@@H]5CO)nn2)CC[C@]2(C)[C@H]3C(=O)C=C4[C@@H]5C[C@@](C)(C(=O)O)CC[C@]5(C)CC[C@@]4(C)[C@]3(C)CC[C@@H]12	Non-Toxic	Active	–
CC1(C)[C@@H](O)CC[C@]2(C)[C@H]3C(=O)C=C4[C@@H]5C[C@@](C)(C(=O)NCCOCCOCCOCCOCc6cn(C[C@H]7O[C@@H]8O[C@H]9[C@H](O)[C@@H](O)[C@@H](O[C@H]%10[C@H](O)[C@@H](O)[C@@H](O[C@H]%11[C@H](O)[C@@H](O)[C@@H](O[C@H]%12[C@H](O)[C@@H](O)[C@@H](O[C@H]%13[C@H](O)[C@@H](O)[C@@H](O[C@H]%14[C@H](O)[C@@H](O)[C@@H](O[C@H]7[C@H](O)[C@H]8O)O[C@@H]%14CO)O[C@@H]%13CO)O[C@@H]%12CO)O[C@@H]%11CO)O[C@@H]%10CO)O[C@@H]9CO)nn6)CC[C@]5(C)CC[C@@]4(C)[C@]3(C)CC[C@@H]12	Non-Toxic	Active	–
CC(=O)OC[C@H]1O[C@@H]2O[C@H]3[C@H](OC(C)=O)[C@@H](OC(C)=O)[C@@H](O[C@H]4[C@H](OC(C)=O)[C@@H](OC(C)=O)[C@@H](O[C@H]5[C@H](OC(C)=O)[C@@H](OC(C)=O)[C@@H](O[C@H]6[C@H](OC(C)=O)[C@@H](OC(C)=O)[C@@H](O[C@H]7[C@H](OC(C)=O)[C@@H](OC(C)=O)[C@@H](O[C@H]8[C@H](OC(C)=O)[C@@H](OC(C)=O)[C@@H](O[C@H]1[C@H](OC(C)=O)[C@H]2OC(C)=O)O[C@@H]8COC(C)=O)O[C@@H]7COC(C)=O)O[C@@H]6COC(C)=O)O[C@@H]5Cn1cc(COCCOCCOCCOCCOCCOCCNC(=O)[C@@]2(C)CC[C@]5(C)CC[C@]6(C)C(=CC(=O)[C@@H]7[C@@]8(C)CC[C@H](O)C(C)(C)[C@@H]8CC[C@]76C)[C@@H]5C2)nn1)O[C@@H]4COC(C)=O)O[C@@H]3COC(C)=O	Non-Toxic	Active	–
CC1(C)[C@@H](O)CC[C@]2(C)[C@H]3C(=O)C=C4[C@@H]5C[C@@](C)(C(=O)O)CC[C@]5(C)CC[C@@]4(C)[C@]3(C)CC[C@@H]12 [ENOXOLONE]	–	–	EC50 [5]: 4 µM; logP [6]: 6.75; solubility [7]: 0.0106 mg/mL (≈ 22.5 µM)
CC(=O)OC[C@H]1O[C@@H]2O[C@H]3[C@H](OC(C)=O)[C@@H](OC(C)=O)[C@@H](O[C@H]4[C@H](OC(C)=O)[C@@H](OC(C)=O)[C@@H](O[C@H]5[C@H](OC(C)=O)[C@@H](OC(C)=O)[C@@H](O[C@H]6[C@H](OC(C)=O)[C@@H](OC(C)=O)[C@@H](O[C@H]7[C@H](OC(C)=O)[C@@H](OC(C)=O)[C@@H](O[C@H]8[C@H](OC(C)=O)[C@@H](OC(C)=O)[C@@H](O[C@H]1[C@H](OC(C)=O)[C@H]2OC(C)=O)O[C@@H]8COC(C)=O)O[C@@H]7COC(C)=O)O[C@@H]6COC(C)=O)O[C@@H]5Cn1cc(COCCOCCOCCOCCNC(=O)[C@@]2(C)CC[C@]5(C)CC[C@]6(C)C(=CC(=O)[C@@H]7[C@@]8(C)CC[C@H](O)C(C)(C)[C@@H]8CC[C@]76C)[C@@H]5C2)nn1)O[C@@H]4COC(C)=O)O[C@@H]3COC(C)=O	Non-Toxic	Active	–
CC(=O)OC[C@H]1O[C@@H]2O[C@H]3[C@H](O)[C@@H](O)[C@@H](O[C@H]4[C@H](O)[C@@H](O)[C@@H](O[C@H]5[C@H](O)[C@@H](O)[C@@H](O[C@H]6[C@H](O)[C@@H](O)[C@@H](O[C@H]7[C@H](O)[C@@H](O)[C@@H](O[C@H]8[C@H](O)[C@@H](O)[C@@H](O[C@H]1[C@H](O)[C@H]2O)O[C@@H]8CO)O[C@@H]7CO)O[C@@H]6CO)O[C@@H]5CO)O[C@@H]4Cn1cc(COCCOCCNC(=O)[C@@]2(C)CC[C@]4(C)CC[C@]5(C)C(=CC(=O)[C@@H]6[C@@]7(C)CC[C@H](O)C(C)(C)[C@@H]7CC[C@]65C)[C@@H]4C2)nn1)O[C@@H]3COC(C)=O	Non-Toxic	Active	–
CC(=O)OC[C@H]1O[C@@H]2O[C@H]3[C@H](OC(C)=O)[C@@H](OC(C)=O)[C@@H](O[C@H]4[C@H](OC(C)=O)[C@@H](OC(C)=O)[C@@H](O[C@H]5[C@H](OC(C)=O)[C@@H](OC(C)=O)[C@@H](O[C@H]6[C@H](OC(C)=O)[C@@H](OC(C)=O)[C@@H](O[C@H]7[C@H](OC(C)=O)[C@@H](OC(C)=O)[C@@H](O[C@H]8[C@H](OC(C)=O)[C@@H](OC(C)=O)[C@@H](O[C@H]1[C@H](OC(C)=O)[C@H]2OC(C)=O)O[C@@H]8COC(C)=O)O[C@@H]7COC(C)=O)O[C@@H]6COC(C)=O)O[C@@H]5Cn1cc(COCCOCCNC(=O)[C@@]2(C)CC[C@]5(C)CC[C@]6(C)C(=CC(=O)[C@@H]7[C@@]8(C)CC[C@H](O)C(C)(C)[C@@H]8CC[C@]76C)[C@@H]5C2)nn1)O[C@@H]4COC(C)=O)O[C@@H]3COC(C)=O	Non-Toxic	Active	–
CC(=O)OC[C@H]1O[C@@H]2O[C@H]3[C@H](O)[C@@H](O)[C@@H](O[C@H]4[C@H](O)[C@@H](O)[C@@H](O[C@H]5[C@H](O)[C@@H](O)[C@@H](O[C@H]6[C@H](O)[C@@H](O)[C@@H](O[C@H]7[C@H](O)[C@@H](O)[C@@H](O[C@H]8[C@H](O)[C@@H](O)[C@@H](O[C@H]1[C@H](O)[C@H]2O)O[C@@H]8CO)O[C@@H]7CO)O[C@@H]6CO)O[C@@H]5CO)O[C@@H]4CO)O[C@@H]3Cn1cc(CN2CCN(CCNC(=O)[C@@]3(C)CC[C@]4(C)CC[C@]5(C)C(=CC(=O)[C@@H]6[C@@]7(C)CC[C@H](O)C(C)(C)[C@@H]7CC[C@]65C)[C@@H]4C3)CC2)nn1	Non-Toxic	inactive	–
CC(=O)OC[C@H]1O[C@@H]2O[C@H]3[C@H](OC(C)=O)[C@@H](OC(C)=O)[C@@H](O[C@H]4[C@H](OC(C)=O)[C@@H](OC(C)=O)[C@@H](O[C@H]5[C@H](OC(C)=O)[C@@H](OC(C)=O)[C@@H](O[C@H]6[C@H](OC(C)=O)[C@@H](OC(C)=O)[C@@H](O[C@H]7[C@H](OC(C)=O)[C@@H](OC(C)=O)[C@@H](O[C@H]8[C@H](OC(C)=O)[C@@H](OC(C)=O)[C@@H](O[C@H]1[C@H](OC(C)=O)[C@H]2OC(C)=O)O[C@@H]8COC(C)=O)O[C@@H]7COC(C)=O)O[C@@H]6COC(C)=O)O[C@@H]5Cn1cc(CN2CCN(CCNC(=O)[C@@]5(C)CC[C@]6(C)CC[C@]7(C)C(=CC(=O)[C@@H]8[C@@]9(C)CC[C@H](O)C(C)(C)[C@@H]9CC[C@]87C)[C@@H]6C5)CC2)nn1)O[C@@H]4COC(C)=O)O[C@@H]3COC(C)=O	Non-Toxic	inactive	–
CC1(C)[C@@H](O)CC[C@]2(C)[C@H]3C(=O)C=C4[C@@H]5C[C@@](C)(C(=O)NCCOCc6cn(C[C@H]7O[C@@H]8O[C@H]9[C@H](O)[C@@H](O)[C@@H](O[C@H]%10[C@H](O)[C@@H](O)[C@@H](O[C@H]%11[C@H](O)[C@@H](O)[C@@H](O[C@H]%12[C@H](O)[C@@H](O)[C@@H](O[C@H]%13[C@H](O)[C@@H](O)[C@@H](O[C@H]%14[C@H](O)[C@@H](O)[C@@H](O[C@H]7[C@H](O)[C@H]8O)O[C@@H]%14CO)O[C@@H]%13CO)O[C@@H]%12CO)O[C@@H]%11CO)O[C@@H]%10CO)O[C@@H]9CO)nn6)CC[C@]5(C)CC[C@@]4(C)[C@]3(C)CC[C@@H]12	Non-Toxic	Active	–
CC1(C)[C@@H](O[C@H]2O[C@H](C(=O)O)[C@@H](O)[C@H](O)[C@H]2O[C@@H]2O[C@H](C(=O)O)[C@@H](O)[C@H](O)[C@H]2O)CC[C@]2(C)[C@H]3C(=O)C=C4[C@@H]5C[C@@](C)(C(=O)O)CC[C@]5(C)CC[C@@]4(C)[C@]3(C)CC[C@@H]12 [GLYCYRRHIZIN]	–	–	EC50 [5]: 30 µM
